Experimental findings from ChEMBL document CHEMBL1145429, “Enaminone amides as novel orally active GABAA receptor modulators” (J Med Chem, 2007) are described below.

Structures are written as SMILES. Calls of active or inactive are those of the source. The calls are words filed in the database; no cut-off is given here.

The species entered for data set [1] is Rattus norvegicus. Description: (§1) Displacement of [35S]TBPS from GABAA receptor in Sprague-Dawley rat cortex membrane. Format: cell membranes. (Loss of bound radioactivity is the signal in a displacement assay; it reports binding, not function.)
Data set [2] deals with Mus musculus. The experiment in a line: Anticonvulsant activity against pentylenetetrazole-induced seizures in non-Swiss Albino mouse at 50 mg/kg, ip. Format: functional, organism-based. Also noted: dose 50 mg/kg.
Data set [3] is described as follows: as §1. Format: cell membranes.
In data set [4] the test system is Mus musculus. The experiment in a line: Induction of loss of righting reflex in non-Swiss Albino mouse at 50 mg/kg, ip after 40 mins. It is filed as functional, organism-based. On the set-up: dose 50 mg/kg. In outline:
(§2)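 Male NSA mice were dosed at 50 mg/kg ip or po in PEG 400 and then placed on their backs. Animals staying on their backs for more than 1 min were scored as having lost the righting reflex.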

Data set [5] is filed under the species Rattus norvegicus. The experiment in a line: Displacement of [3H]flunitrazepam from BZ-site of GABAA receptor in Sprague-Dawley rat cortex membrane. Format: cell membranes. In outline: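 P2 membrane pellet (sucrose homogenate spun 1000g then 9000g), resuspended in 50 mM Na/K phosphate pH 7.4 with 200 mM NaCl. Incubated with 0.2 nM [3H]flunitrazepam, 1 µM GABA and test drug in DMSO (≤1%) for 90 min at 25 °C. Nonspecific binding defined with 1 µM clonazepam. Filtration, scintillation counting; nonlinear regression fit.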

The test system of data set [6] is Mus musculus. The experiment in a line: Induction of loss of righting reflex in non-Swiss Albino mouse at 50 mg/kg, po. Also noted: dose 50 mg/kg. Format: functional, organism-based. The essentials: as §2
The test system of data set [7] is Mus musculus. The experiment in a line: Suppression of locomotor activity in non-Swiss Albino mouse at 50 mg/kg, po. It is filed as functional, organism-based. Also noted: dose 50 mg/kg. The essentials:
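Male NSA mice, either nonhabituated or habituated (30 min in the chamber on 3 consecutive days), were given compound in PEG 400 or vehicle and immediately placed in an activity chamber. Horizontal beam breaks were recorded every 5 min, over 1 h for habituated mice. Activity was taken as total distance traveled (cm), with testing between 9 a.m. and 2 p.m.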

Data set [8] has as its system Mus musculus. Description: Anxiolytic activity in non-Swiss Albino mouse assessed as reduction of time spent in dark at 3 mg/kg, po. It is filed as functional, organism-based. On the set-up: dose 3 mg/kg. In outline:
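Male NSA mice (25-30 g) were dosed po 30 min before a 3 min session in a light-dark box: a black compartment lit with red light and an illuminated white compartment, joined by a floor-level hole. Time spent in each compartment was recorded. Vehicle was 3:1 PEG 400/5% dextrose in water.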

Data set [9] deals with Mus musculus. The experiment in a line: CNS toxicity by rotarod test in non-Swiss Albino mouse at 3 mg/kg, po. It is filed as organism-based. Also noted: dose 3 mg/kg, route oral. As to conditions: in vivo. The essentials:
(§3)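 Mice were dosed orally and scored on the rotarod for CNS depressant potential. TD50, the dose causing behavioral toxicity in half the animals, was calculated from each dose-response function by the Litchfield-Wilcoxon method.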

The nature of data set [10]: Therapeutic index, ratio of light-dark MED to TD50 by rotarod test in non-Swiss Albino mouse at 3 mg/kg, po. It is filed as organism-based. On the set-up: dose 3 mg/kg, route oral. As to conditions: in vivo, read-out: TI. In outline: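 The index was calculated as […]. Both were measured in male NSA mice given oral doses. TD50 was derived by the Litchfield-Wilcoxon method, and light-dark time was recorded over a 3 min session 30 min after dosing.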
For orientation: The rotarod test checks motor coordination on a turning rod.

In data set [11] the target is GABA-A receptor; alpha-1/beta-2/gamma-2 (Homo sapiens) (UniProt P14867+P47870+P18507). The experiment in a line: Activity at human GABAA alpha-1-beta-2-gamma-2L expressed in Xenopus oocytes assessed as potentiation of GABA currents in absence of GABA at 10 uM. It is filed as cell-based. As to conditions: Oocyte.
Data set [12] is described as follows: Enhancement of [3H]flunitrazepam binding to BZ-site of GABAA receptor in Sprague-Dawley rat cortex membrane. It is filed as cell membranes. In outline:
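Conditions and membrane preparation match the TBPS assay, except that GABA was 1 µM. Sites were labelled with 0.2 nM [3H]flunitrazepam, and nonspecific binding was defined with 1 µM clonazepam.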

For data set [13], the species on record is Rattus norvegicus. Description: Enhancement of [3H]muscimol binding to BZ-site of GABAA receptor in Sprague-Dawley rat cortex membrane. Format: cell membranes.
Data set [14] deals with Mus musculus. Description: CNS toxicity by rotarod test in non-Swiss Albino mouse at 50 mg/kg, po. It is filed as organism-based. Also noted: dose 50 mg/kg, route oral. The following applies: in vivo. The essentials: as §3

For `NC(=O)/C(=C\Nc1ccc(Cl)cc1)C(=O)c1ccccc1Cl`, the Imax in the data set filed under Rattus norvegicus [1] was determined as 40%. Also, in the data set with Mus musculus [2], the outcome was inactive.
A word on the IC50: it is the point on the concentration scale where inhibition reaches its midpoint. In the case of `CCOC(=O)/C(=C\Nc1ccccc1Cl)C(=O)c1ccccc1Cl`, the IC50 in data set [3] is 700 nM. The same compound showed an Imax in the data set listed under Rattus norvegicus [1] of 100%.
For the compound `CCOC(=O)/C(=C\Nc1ccc(F)cc1)C(=O)c1ccc(Cl)cc1`, the half-maximal inhibitory concentration (IC50) in data set [3] is 490 nM. The Imax in the data set filed under Rattus norvegicus [1] came to 100%.
In data set [3], `CNC(=O)/C(=C\Nc1ccc(Cl)cc1)C(=O)c1ccccc1Cl` returned an IC50 of 160 nM. This compound also displayed an Imax in the data set listed under Rattus norvegicus [1] of 74%. Also, the outcome in the data set on Mus musculus [2] was inactive.
The compound `O=C(NC1CCC1)/C(=C\Nc1ccc(Cl)cc1)C(=O)c1ccccc1Cl` had an IC50 in [3] of 7 nM. The Imax in the data set filed under Rattus norvegicus [1] amounted to 88%. Besides, the result in the data set on Mus musculus [4] was Active. For the same compound, the outcome in the data set on Mus musculus [2] was inactive.
Turning to `CCOC(=O)/C(=C\Nc1ccc(F)cc1)C(=O)c1cc(F)c(Cl)cc1Cl`, the IC50 in data set [3] is 130 nM. The compound also showed an Imax in the data set listed under Rattus norvegicus [1] of 87%.
In the case of `O=C1CN=C(c2ccccc2Cl)c2cc([N+](=O)[O-])ccc2N1`, the Activity result in the data set listed under Rattus norvegicus [5] was “Dose-dependent effect”.
In the case of `CC(C)C(C)NC(=O)/C(=C\Nc1ccc(Cl)cc1)C(=O)c1ccccc1Cl` (stereo unspecified), in data set [3], the IC50 came out at 400 nM. The Imax in the data set filed under Rattus norvegicus [1] came out at 94%. Moreover, the outcome with Mus musculus [2] was inactive.
The compound `CCOC(=O)/C(=C\Nc1ccc(F)cc1)C(=O)c1ccccc1Cl` yielded an IC50 in data set [3] of 300 nM. The compound also came in with an Imax in the data set listed under Rattus norvegicus [1] of 93%.
On to `O=C(NC1CCCC1)/C(=C\Nc1ccc(Cl)cc1)C(=O)c1ccccc1Cl`, for which the IC50 in data set [3] came to 30 nM. In the data set filed under Rattus norvegicus [1], this compound yielded an Imax of 88%. Besides, in the data set with Mus musculus [2], the result was inactive.
In turn, `CCOC(=O)/C(=C\Nc1ccc(Cl)cc1)C(=O)c1ccccc1Cl` showed an IC50 in [3] of 90 nM. Besides, the Imax in the data set listed under Rattus norvegicus [1] is 95%. Besides, the result with Mus musculus [4] was Active. The result in the data set on Mus musculus [6] and with Mus musculus [7] was inactive.
For `CC(C)NC(=O)/C(=C\Nc1ccc(Cl)cc1)C(=O)c1ccccc1Cl`, in [3], the IC50 came to 40 nM. Further, in the data set filed under Rattus norvegicus [1], the Imax was found to be 80%. The result in the data set on Mus musculus [4] and in the data set with Mus musculus [8] was Active. In addition, in the data set with Mus musculus [9], the Activity entry was “Non-toxic”. Further, the selectivity ratio in data set [10] was over 10. The result (in the data set on Mus musculus [2]; in [11]) was inactive.
In [3], `CCOC(=O)/C(=C\Nc1ccc(C(C)C)cc1)C(=O)c1ccccc1Cl` returned an IC50 of 360 nM. In addition, the Imax in the data set filed under Rattus norvegicus [1] came to 94%.
Regarding `CCCNC(=O)/C(=C\Nc1ccc(Cl)cc1)C(=O)c1ccccc1Cl`, the IC50 in [3] is 45 nM. This compound also showed an Imax in the data set filed under Rattus norvegicus [1] of 90%. Also, the outcome in the data set with Mus musculus [4] was Active. The outcome in the data set with Mus musculus [6] and in the data set with Mus musculus [2] was inactive.
Turning to `CCOC(=O)/C(=C\Nc1ccc(C)cc1)C(=O)c1ccccc1Cl`, the IC50 in [3] is 450 nM. This compound gave an Imax in the data set filed under Rattus norvegicus [1] of 93%.
The EC50 is the concentration needed to bring the measured effect to its halfway point. Compound `C#Cc1ccc(N/C=C(\C(=O)OCC)C(=O)c2ccccc2Cl)cc1` came in with a concentration for half-maximal inhibition (IC50) in [3] of 8 nM. This compound also gave an Imax in the data set filed under Rattus norvegicus [1] of 100%. Further, in data set [12], the EC50 was found to be 6 nM. Further, the result in the data set listed under Rattus norvegicus [13] was Active.
In [3], `CC(C)(C)NC(=O)/C(=C\Nc1ccc(Cl)cc1)C(=O)c1ccccc1Cl` displayed an IC50 of 3000 nM. Also, the Imax in the data set filed under Rattus norvegicus [1] was determined as 100%. Moreover, the result in the data set on Mus musculus [2] was inactive.
Compound `CCC(C)NC(=O)/C(=C\Nc1ccc(Cl)cc1)C(=O)c1ccccc1Cl` (stereo unspecified) returned an IC50 in [3] of 20 nM. Besides, the Imax in the data set filed under Rattus norvegicus [1] stood at 86%. In addition, the result in the data set on Mus musculus [4] was Active. Moreover, in the data set on Mus musculus [2], the outcome was inactive.
Turning to `C#Cc1ccc(N/C=C(\C(=O)NCCC)C(=O)c2ccccc2Cl)cc1`, the concentration for a half-maximal effect (EC50) in data set [12] was determined as 60 nM. Further, the result in the data set filed under Rattus norvegicus [13] was Active.
Compound `CCOC(=O)/C(=C\Nc1cccc(Cl)c1)C(=O)c1ccccc1Cl` yielded an IC50 in data set [3] of 600 nM. In addition, in the data set listed under Rattus norvegicus [1], the Imax was 100%.
`O=C(NC1CC1)/C(=C\Nc1ccc(Cl)cc1)C(=O)c1ccccc1Cl` displayed an IC50 in data set [3] of 30 nM. In addition, the Imax in the data set listed under Rattus norvegicus [1] was 92%. The outcome in the data set on Mus musculus [4] was Active. The outcome in the data set with Mus musculus [2] was inactive.
`CCC(CC)NC(=O)/C(=C\Nc1ccc(Cl)cc1)C(=O)c1ccccc1Cl`: in data set [3], the IC50 was 80 nM. Moreover, the Imax in the data set filed under Rattus norvegicus [1] amounted to 86%. Moreover, the result with Mus musculus [2] was inactive.
For `CCNC(=O)/C(=C\Nc1ccc(Cl)cc1)C(=O)c1ccccc1Cl`, the IC50 in data set [3] is 50 nM. Also, the Imax in the data set listed under Rattus norvegicus [1] was found to be 82%. Also, in the data set on Mus musculus [4], the result was Active. Moreover, the outcome in the data set with Mus musculus [6] and in the data set with Mus musculus [2] was inactive. Moreover, the Activity result in the data set on Mus musculus [14] is “Non-toxic”.
Compound `CCOC(=O)/C(=C\Nc1ccc(F)cc1)C(=O)c1cccc(Cl)c1` registered an IC50 in data set [3] of 900 nM. Further, the Imax in the data set filed under Rattus norvegicus [1] was found to be 90%.
